# The sample as a whole holds a higher share of hits than the screen did.
# PolyA inhibitor: yeast polyadenylation inhibition | S. cerevisiae SKY197-pL101 polyadenylation reporter, beta-gal luminescence; efflux-impaired pdr1/pdr3 knockout yeast; score 100 = 6 SD above DMSO | activity score, % at 12 µM | 300,000 tested, 0.02% active;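 active = lowest replicate activity score at least 50, where 100 means six control SD above control mean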;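 also: yeast exposed to compound for 9 h at 30 °C; higher score means more reporter readthrough which indicates perturbed polyadenylation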
# NALP1 yeast inh: NALP1 inhibition; S. cerevisiae NALP1/ASC/caspase-1 growth, X-gal OD620, 72 h; inhibition, % at 10 µM; 280,000 tested, 0.61% active; AID 2071; in the data active = inhibition mostly above about 24%, no sharp cut-off; inactive = mostly below about 32%
# Calb FLC: affects C. albicans growth with fluconazole | growth inhibition, % (concentration not given with the values) | 300,000 tested, 0.57% active | C. albicans CaCi-2 (fluconazole-resistant clinical isolate) + fluconazole, Alamar Blue growth, 48 h | AID 1979;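 active = growth inhibition above about 58% in most replicates, limit read from the data, passing the limit was not always enough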;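 also: all wells also contain fluconazole at 8 µg/ml as a sub-toxic cotreatment; 0% = median of DMSO wells and 100% = median of geldanamycin control wells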
# Lmaj promast: Leishmania major promastigote growth inhibition; 200,000 tested, 9% active; AID 1063; inhibition, % at 10 µM; Leishmania major promastigotes, resazurin fluorescence viability; in the data active = inhibition above about 50%;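 also: promastigotes grown with compound for 44 hours at 28 °C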
# T cruzi inh: T. cruzi replication inhibition | T. cruzi beta-gal in NIH3T3, luminescence, 90 h | inhibition, % (no concentration beside the values) | 300,000 tested, 1.4% active | AID 1885;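 active = mean inhibition across valid replicates above about 55%, limit read from the data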;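 also: signal also drops with host cell toxicity which is not excluded here; 0% = plate median of DMSO wells and 100% = zero luminescence signal; higher percent means less beta-gal luminescence so fewer parasites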
#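 Read-out: Parasite load inhibition, % | Test system: Mouse NIH/3T3 fibroblasts infected with β-gal-expressing T. cruzi Tulahuen C4 | Amount: 5,000 cells/well | Medium: DMEM, 2% fetal bovine serum | Signal: GalScreen β-gal luminescence, detergent lysis, 60 min | Timing: 3 h attach, ≥90 h co-culture | Also added: Tulahuen C4 trypomastigotes, 5000/well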
# NALP3 yeast inh: NALP3 inhibition in yeast; Yeast reconstituted NLRP3/ASC/caspase-1, beta-gal luminescence, 24 h; AID 2825; inhibition, % at 10 µM; 330,000 tested, 0.39% active;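 active = inhibition of 50% or more; inactive = inhibition below 50%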;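 also: plate controls were induced DMSO wells for no effect and uninduced yeast grown without galactose for full effect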
# Numbers without * were called inactive; ? = inconclusive; . = not tested or not shown.
SMILES,PolyA inhibitor,NALP1 yeast inh,Calb FLC,Lmaj promast,T cruzi inh,NALP3 yeast inh
CCCNCc1cc(OC)c(OCc2ccccc2)cc1Br,6,13,1,38,4,8
CC1CCN(C(=O)c2[nH]cnc2C(=O)N2CCN(C(=O)OC(C)(C)C)CC2)CC1,.,.,.,.,.,7
CCOC(=O)C1CCCN(S(=O)(=O)c2ccc(Br)s2)C1 (stereo not given),-26,36,3,-4,14,31
COc1cc(C(=O)NCCCc2nc3ccccc3n2Cc2cc(C)ccc2C)cc(OC)c1OC,11,24,-2,69*,4,-3
CC(C)(C)SCCNC(=O)CN(c1ccccc1)S(=O)(=O)c1ccccc1,-4,-4,5,23,-7,8
Cc1ccc(S(=O)(=O)Nc2ccccc2CNc2ccccn2)cc1,2,12,35,59*,3,12
CCC(=O)NC(c1cccs1)c1cc([N+](=O)[O-])c2cccnc2c1O (stereo not given),-15,-9,86*,8,-3,24
Cc1ccc(S(=O)(=O)NCCNC(=O)c2ccc(C)nc2)cc1,4,-3,9,.,10,9
Cc1cc(C)nc(SC2CC(=O)N(c3ccc(C)c(C)c3)C2=O)n1 (stereo not given),15,8,-11,.,1,24
Cc1ccccc1OCC(O)CN(Cc1ccccc1O)C1CCCCC1 (stereo not given),-1,12,2,91*,22,3
COc1cccc2sc(Nc3nnc(-c4ccc(F)cc4)o3)nc12,?,2,117*,96*,43,19
COC(=O)CN1C(=O)[C@H]2[C@@H](C3CC3)N3C(=O)CN(Cc4ccccn4)C(=O)[C@@]3(Cc3ccccc3)[C@H]2C1=O,-5,4,-3,.,-7,8
O=C(Cn1ncc(Cl)c(Cl)c1=O)N1CCc2ccccc21,0,1,-5,87*,82*,.
Cc1cc(C)nc(-n2nc(C)cc2NC(=O)CN2CCCC(C)C2)n1 (stereo not given),10,8,-4,15,-1,15
CCOC(=O)C1(Cc2ccccc2C(F)(F)F)CCN(CC(O)CO)CC1 (stereo not given),5,4,-12,-3,3,-2
COc1ccc(CNC(=O)Cn2nnc3ccccc3c2=O)cc1,-20,.,-3,.,-13,-2
Cc1nc2ccccc2n1/N=C/c1ccc([N+](=O)[O-])s1,-67,38,25,100*,39,13
CN1CCN(c2ccccc2NC(=O)c2ccc(-c3ccc(Br)cc3)o2)CC1,-11,26,-3,.,65*,42
Cc1ccc(C(=O)NCC(=O)OCCOc2ccccc2Cl)cc1,-4,.,-15,.,-8,13
CC1Cc2ccccc2N1S(=O)(=O)c1cccc(C(=O)NCCCO)c1 (stereo not given),-6,-12,0,6,1,0
CCOc1cc(C2NC(=O)CCC2[N+](=O)[O-])cc(Br)c1OC (stereo not given),4,-66,4,.,-6,-3
COCCCNc1nc2cc(OC)c(OC)cc2c2nc(-c3ccccc3)nn12,?,25,-7,.,-2,3
COc1cc(C(=O)Nc2nc(-c3ccc(C)cc3)cs2)ccc1OCC(=O)N1CCOCC1,-5,32,-3,95*,55*,-13
CN1CCN(/N=C/c2cccc(Cl)c2Cl)CC1,12,44,-9,8,62*,13
COC(=O)c1[nH]c2ccccc2c1NC(=O)CN1CCN(C/C=C/c2ccccc2)CC1,-11,10,15,64*,35,12
COc1ccccc1CN(Cc1cc2cc(C)ccc2[nH]c1=O)Cc1nnnn1Cc1ccco1,7,16,-11,61*,29,11
Cc1sc(NC(=O)c2ccco2)c(C(c2cccnc2)N2CCN(c3ccc(F)cc3)CC2)c1C (stereo not given),-7,33,25,80*,57*,4
CCOC(=O)C1CCCN(C(=O)c2cccc(S(=O)(=O)N(C)c3ccc(OC)cc3)c2)C1 (stereo not given),.,.,.,.,.,11
COc1ccc(CCC(=O)NNC(=O)Nc2cc(Cl)ccc2C)cc1,-5,4,27,.,11,8
Cc1ccc(S(=O)(=O)NCC(=O)OCC(=O)NC2CCCCC2)cc1,.,.,.,.,.,5
